Reference: ChEMBL document CHEMBL4680287, “Ibrexafungerp: An orally active β-1,3-glucan synthesis inhibitor” (Bioorg Med Chem Lett, 2021)

What was measured:
[1] = Inhibition of beta-1,3-glucan synthase in Candida albicans MY1055 microsomal membrane assessed as inhibition of TCA-insoluble material formation using UDP-[3H]-glucose as substrate incubated for 2 hrs in presence of GTP by radioactivity-based assay; type: microsomes, Microsome
Outline: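 GS IC50 measured using Candida albicans MY1055 microsomal membrane fragments as the enzyme source.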

Candida albicans [2] = test: Antifungal activity against Candida albicans MY1055 assessed as fungal growth inhibition measured after 24 hrs by liquid microdilution method; type: functional
Outline: (§1)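 Broth microdilution per CLSI protocols in RPMI medium. Read-out is the MIC, the lowest concentration completely inhibiting fungal growth. Run without serum and with added serum.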

Aspergillus fumigatus [3] = test: Antifungal activity against Aspergillus fumigatus MF5668 assessed inhibition of fungal growth by measuring morphological changes measured after 24 hrs by microscopy; type: functional; conditions: read-out: MEC
Outline: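 Microdilution per CLSI protocols in RPMI medium. Read-out is the minimum effective concentration (MEC). Run without serum and with 50% human serum.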

Candida albicans [4] = test: Antifungal activity against Candida albicans MY1055 assessed as fungal growth inhibition measured after 24 hrs in presence of 50% mouse serum by liquid microdilution method; type: functional; outline: as §1
[5] = Dose normalized AUC in po dosed mouse; type: ADME, organism-based; conditions: in vivo
[6] = Oral bioavailability in mouse; type: ADME, organism-based; conditions: in vivo
Outline: (§2)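 Oral bioavailability calculated as oral AUC normalized to the IV dose, divided by the IV AUC.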

Candida albicans [7] = test: Antifungal activity against Candida albicans MY1055 infected in DBA/2 mouse model of disseminated candidiasis assessed as reduction in fungal burden in kidney by measuring log change in colony forming units at 25 mg/kg, po bid for 7 days by TOKA; type: functional; conditions: time 7 day
Outline: (§3)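 Murine disseminated candidiasis model (TOKA) in mice challenged with C. albicans MY1055 at 2.44 x 10^4 CFU/mouse. Dosed PO, or IP where stated. Kidneys collected aseptically 7 days after challenge and CFUs/g counted. Change in log CFU/g is relative to sham-treated controls; significance by two-tailed t test. Clearance is the percentage of kidneys below the detection limit.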

Candida albicans [8] = test: Antifungal activity against Candida albicans MY1055 infected in DBA/2 mouse model of disseminated candidiasis assessed as reduction in fungal burden in kidney by measuring log change in colony forming units at 12.5 mg/kg, po bid for 7 days by TOKA; type: functional; conditions: time 7 day; outline: as §3
Candida albicans [9] = test: Antifungal activity against Candida albicans MY1055 infected in DBA/2 mouse model of disseminated candidiasis assessed as reduction in fungal burden in kidney by measuring log change in colony forming units at 6.25 mg/kg, po bid for 7 days by TOKA; type: functional; conditions: time 7 day; outline: as §3
[10] = Clearance in mouse; type: ADME, organism-based; conditions: in vivo
[11] = Half life in mouse; type: ADME, organism-based; conditions: in vivo
[12] = Clearance in rat; type: ADME; conditions: in vivo
[13] = Half life in rat; type: ADME; conditions: in vivo
[14] = Dose normalized AUC in po dosed rat; type: ADME, organism-based; conditions: in vivo
[15] = Oral bioavailability in rat; type: ADME, organism-based; conditions: in vivo; outline: as §2
[16] = Clearance in dog; type: ADME, Canis lupus familiaris; conditions: in vivo
[17] = Half life in dog; type: ADME, Canis lupus familiaris; conditions: in vivo
[18] = Dose normalized AUC in po dosed dog; type: ADME, organism-based, Canis lupus familiaris; conditions: in vivo
[19] = Oral bioavailability in dog; type: ADME, organism-based, Canis lupus familiaris; conditions: in vivo; outline: as §2
[20] = Clearance in rhesus monkey; type: ADME, Macaca mulatta; conditions: in vivo
[21] = Half life in rhesus monkey; type: ADME, Macaca mulatta; conditions: in vivo
[22] = Dose normalized AUC in po rhesus monkey; type: ADME, organism-based, Macaca mulatta; conditions: in vivo
[23] = Oral bioavailability in rhesus monkey; type: ADME, organism-based, Macaca mulatta; conditions: in vivo; outline: as §2
Candida albicans [24] = test: Antifungal activity against Candida albicans MY1055 infected in ip dosed DBA/2 mouse model of disseminated candidiasis assessed as reduction in fungal burden in kidney administered bid for 7 days by TOKA; type: functional; conditions: 168 h, time 7 day; outline: as §3
Candida albicans [25] = test: Antifungal activity against Candida albicans MY1055 infected in DBA/2 mouse model of disseminated candidiasis assessed as reduction in fungal burden in kidney by measuring log change in colony forming units at 12.5 mg/kg, ip bid for 7 days by TOKA; type: functional; conditions: time 7 day; outline: as §3
Aspergillus fumigatus [26] = test: Antifungal activity against Aspergillus fumigatus MF5668 infected in DBA/2N mouse assessed as mouse survival at 12.5 mg/kg, ip bid administered for 7 days starting from 15 to 30 mins post infection and measured up to 21 days relative to control; type: functional; conditions: 168 h, time 7 day
Outline: (§4)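 DBA/2N mice were infected IV with A. fumigatus MF5668 (6.7 x 10^5 CFU/mouse) and treated IP bid for 7 days. Percent survival per dose group was scored at the end of the 21-day survival model and compared with the sham-treated control group.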

Aspergillus fumigatus [27] = test: Antifungal activity against Aspergillus fumigatus MF5668 infected in DBA/2N mouse assessed as mouse survival at 6.25 mg/kg, ip bid administered for 7 days starting from 15 to 30 mins post infection and measured up to 21 days relative to control; type: functional; conditions: 168 h, time 7 day; outline: as §4
Aspergillus fumigatus [28] = test: Antifungal activity against Aspergillus fumigatus MF5668 infected in DBA/2N mouse assessed as mouse survival at 3.125 mg/kg, ip bid administered for 7 days starting from 15 to 30 mins post infection and measured up to 21 days relative to control; type: functional; conditions: 168 h, time 7 day; outline: as §4
Aspergillus fumigatus [29] = test: Antifungal activity against Aspergillus fumigatus MF5668 infected in ip dosed DBA/2N mouse assessed as 90% mouse survival administered bid administered for 7 days starting from 15 to 30 mins post infection and measured up to 21 days; type: functional; conditions: 168 h, time 7 day
Aspergillus fumigatus [30] = test: Antifungal activity against Aspergillus fumigatus MF5668 infected in DBA/2N mouse assessed as mean survival time at 12.5 mg/kg, ip bid administered for 7 days starting from 15 to 30 mins post infection and measured up to 21 days; type: functional; conditions: time 7 day
Outline: (§5)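 DBA/2N mice were challenged IV with A. fumigatus MF5668 at 6.7 x 10^5 CFU/mouse, then dosed IP twice daily for 7 days. Survival was followed over a 21-day model, and mean survival time in days was recorded per dose group. A sham-treated control group was run alongside.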

Aspergillus fumigatus [31] = test: Antifungal activity against Aspergillus fumigatus MF5668 infected in DBA/2N mouse assessed as mean survival time at 6.25 mg/kg, ip bid administered for 7 days starting from 15 to 30 mins post infection and measured up to 21 days; type: functional; conditions: time 7 day; outline: as §5
Aspergillus fumigatus [32] = test: Antifungal activity against Aspergillus fumigatus MF5668 infected in DBA/2N mouse assessed as mean survival time at 3.125 mg/kg, ip bid administered for 7 days starting from 15 to 30 mins post infection and measured up to 21 days; type: functional; conditions: time 7 day; outline: as §5
Aspergillus fumigatus [33] = test: Antifungal activity against Aspergillus fumigatus MF5668 infected in DBA/2N mouse assessed as mouse survival at 1.56 mg/kg, ip bid administered for 7 days starting from 15 to 30 mins post infection and measured up to 21 days relative to control; type: functional; conditions: 168 h, time 7 day; outline: as §4
Aspergillus fumigatus [34] = test: Antifungal activity against Aspergillus fumigatus MF5668 infected in DBA/2N mouse assessed as mean survival time at 1.56 mg/kg, ip bid administered for 7 days starting from 15 to 30 mins post infection and measured up to 21 days; type: functional; conditions: time 7 day; outline: as §5
Aspergillus fumigatus [35] = test: Antifungal activity against Aspergillus fumigatus MF5668 infected in ip dosed DBA/2N mouse assessed as 50% mouse survival administered bid administered for 7 days starting from 15 to 30 mins post infection and measured up to 21 days; conditions: 168 h

For `CC(C)[C@@H](C)[C@@]1(C)CC[C@]2(C)[C@H]3CC[C@@H]4[C@@]5(COC[C@@]4(C)[C@@H](OC[C@](C)(N)C(C)C)[C@H](n4ncnc4-c4ccncc4)C5)C3=CC[C@@]2(C)[C@@H]1C(=O)O`, which IC50 [1] is on record?
Its IC50 is 2 ng/mL.

And the MIC (Candida albicans [2])?
Its MIC is under 0.03 µg/mL.

And the minimal effective concentration (Aspergillus fumigatus [3])?
Its minimal effective concentration is under 0.03 µg/mL.

And the MIC (Candida albicans [4])?
Its MIC is 0.5 µg/mL.

And the AUC/dose [5]?
The AUC/dose was 0.42 µM·kg·h/mg.

What about the bioavailability [6] of the same compound?
The bioavailability was 31%.

And the Activity (Candida albicans [7])?
The Activity was -4.5 deltalog10CFU.

And the Activity (Candida albicans [8])?
The Activity was -2.9 deltalog10CFU.

What about the Activity (Candida albicans [9]) of the same compound?
The Activity was -2.4 deltalog10CFU.

And the clearance [10]?
The clearance was 17 mL/min/kg.

What about the half-life [11] of the same compound?
The half-life was 294 min.

And the clearance [12]?
The clearance was 12 mL/min/kg.

What about the half-life [13] of the same compound?
Its half-life is 234 min.

What about the AUC/dose [14] of the same compound?
Its AUC/dose is 0.56 µM·kg·h/mg.

What about the bioavailability [15] of the same compound?
The bioavailability was 28%.

What about the clearance [16] of the same compound?
The clearance was 6 mL/min/kg.

And the half-life [17]?
The half-life was 540 min.

What about the AUC/dose [18] of the same compound?
The AUC/dose was 0.9 µM·kg·h/mg.

And the bioavailability [19]?
Its bioavailability is 21%.

What about the clearance [20] of the same compound?
The clearance was 14 mL/min/kg.

And the half-life [21]?
The half-life was 366 min.

What about the AUC/dose [22] of the same compound?
Its AUC/dose is 0.08 µM·kg·h/mg.

And the bioavailability [23]?
The bioavailability was 5%.

What about the ED99 (Candida albicans [24]) of the same compound?
Its ED99 is 1.2 mg/kg.

And the Activity (Candida albicans [25])?
Its Activity is -4.01 deltalog10CFU.

What about the survival at 12.5 mg/kg (Aspergillus fumigatus [26]) of the same compound?
Its survival at 12.5 mg/kg is 60%.

And the survival at 6.25 mg/kg (Aspergillus fumigatus [27])?
The survival at 6.25 mg/kg was 40%.

And the survival at 3.125 mg/kg (Aspergillus fumigatus [28])?
The survival at 3.125 mg/kg was 30%.

What about the ED90 (Aspergillus fumigatus [29]) of the same compound?
The ED90 was 31 mg/kg.

What about the MST (Aspergillus fumigatus [30]) of the same compound?
The MST was 14.7 days.

What about the MST (Aspergillus fumigatus [31]) of the same compound?
The MST was 12.4 days.

And the MST (Aspergillus fumigatus [32])?
Its MST is 10.7 days.

What about the survival at 1.56 mg/kg (Aspergillus fumigatus [33]) of the same compound?
Its survival at 1.56 mg/kg is 0%.

What about the MST (Aspergillus fumigatus [34]) of the same compound?
Its MST is 4.2 days.

And the ED50 (Aspergillus fumigatus [35])?
Its ED50 is 8.2 mg/kg.
